Measured values from ChEMBL document CHEMBL4368914, “Tricyclic Indazoles-A Novel Class of Selective Estrogen Receptor Degrader Antagonists” (J Med Chem, 2019).
pIC50: −log10 of the molar value. Values after ≈ are worked out from the molar mass of the structure shown. Blank lines part the entries; values can stand above or below the compound they belong to.

Assays:
Estrogen receptor [1] = molecular target: T1, Estrogen receptor (Homo sapiens, UniProt P03372); test: Binding affinity to recombinant human GST-tagged ERalpha LBD expressed in baculovirus-infected insect cells by lantha screen assay
T1 sequence (P03372 whole entry): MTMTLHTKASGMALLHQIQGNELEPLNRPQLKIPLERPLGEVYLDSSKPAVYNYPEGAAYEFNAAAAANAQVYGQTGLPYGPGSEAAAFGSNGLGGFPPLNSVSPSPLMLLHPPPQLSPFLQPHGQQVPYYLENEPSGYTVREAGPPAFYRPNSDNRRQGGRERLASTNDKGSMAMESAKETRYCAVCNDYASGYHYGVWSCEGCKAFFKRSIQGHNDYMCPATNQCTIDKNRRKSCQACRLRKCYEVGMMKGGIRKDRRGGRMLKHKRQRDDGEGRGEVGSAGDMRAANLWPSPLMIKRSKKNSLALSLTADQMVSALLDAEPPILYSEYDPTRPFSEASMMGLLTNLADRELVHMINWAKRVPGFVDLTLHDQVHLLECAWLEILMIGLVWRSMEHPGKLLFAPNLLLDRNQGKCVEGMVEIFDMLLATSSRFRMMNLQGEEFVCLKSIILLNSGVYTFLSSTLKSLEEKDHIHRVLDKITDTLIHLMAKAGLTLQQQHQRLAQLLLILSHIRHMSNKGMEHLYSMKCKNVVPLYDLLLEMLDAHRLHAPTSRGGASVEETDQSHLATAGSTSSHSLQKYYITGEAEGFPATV

Estrogen receptor [2] = molecular target: T1, Estrogen receptor; test: Induction of ERalpha degradation in human MCF7 cells after 18 to 24 hrs by in multiplexed cell assay; type: cell-based
How it was run: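 MCF-7 cells were kept at 37 °C, 5% CO₂ in phenol red-free RPMI1640 with 5% charcoal-stripped FCS and 2 mmol/L glutamine. Compounds came from 10 mmol/L DMSO stocks.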

[3] = Fraction unbound in Alderley Park Han Wistar rat plasma by equilibrium dialysis; type: ADME, cell-free
How it was run: (§1)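 Equilibrium dialysis from DMSO stock in 10% plasma, either Alderley Park Han Wistar rat plasma or human plasma.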

[4] = Fraction unbound in 10% human plasma by equilibrium dialysis; type: ADME, cell-free; conditions: 10% plasma; how it was run: as §1
[5] = Intrinsic clearance in rat hepatocytes assessed per million cells; type: ADME, cell-based, Hepatocyte; conditions: read-out: CLH
How it was run: (§2)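 Rate of metabolism (µl/min/10⁶ cells) measured from DMSO stock in isolated hepatocytes diluted to 1x10⁶ cells/mL.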

[6] = Intrinsic clearance in human hepatocytes assessed per million cells; type: ADME, cell-based, Hepatocyte; conditions: read-out: CLH; how it was run: as §2
[7] = Glutathione reactivity in human liver microsomes assessed as GSH trapping ratio of compound to clozapine; type: ADME, Microsome
How it was run: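 Glutathione trapping in human liver microsomes, expressed as a ratio to clozapine.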

[8] = Lipophilicity, log D of the compound at pH 7.4 by shake flask method; type: physicochemical; conditions: buffer
How it was run: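 Shake-flask measurement of logD at pH 7.4.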

[9] = Apparent permeability in human Caco2 cells at 10 uM; type: ADME, cell-based; conditions: Caco-2
How it was run: (§3)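 Compound at 10 μM incubated on cultured Caco-2 or MDCK cells. Permeability was measured apical-to-basolateral and basolateral-to-apical, and efflux ratio was taken as (B to A)/(A to B).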

[10] = Efflux ratio of apparent permeability in human Caco2 cells at 10 uM; type: ADME, cell-based; conditions: Caco-2; how it was run: as §3
[11] = Apparent permeability in MDCK cells at 10 uM; type: ADME, cell-based, Canis lupus familiaris; conditions: dog; how it was run: as §3
[12] = Efflux ratio of apparent permeability in MDCK cells at 10 uM; type: ADME, cell-based, Canis lupus familiaris; conditions: dog; how it was run: as §3
[13] = Solubility of the compound in phosphate buffer at pH 7.4 after 24 hrs; type: physicochemical
How it was run: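 Solubility in aqueous phosphate buffer at pH 7.4 after 24 h at 25 °C.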

[14] = Fraction unbound in mouse plasma by equilibrium dialysis; type: ADME, cell-free
[15] = Fraction unbound in dog plasma by equilibrium dialysis; type: ADME, cell-free, Canis lupus familiaris
[16] = Clearance in rat at 0.5 mg/kg, iv or 1 mg/kg, po; type: ADME, organism-based; conditions: in vivo
How it was run: (§4)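 Single IV dose of 0.5 mg/kg and oral dose of 1 mg/kg in rat and dog. Both routes were formulated in 5% DMSO:95% hydroxypropyl β-cyclodextrin (30% w/v), at 1 mL/kg IV and 4 mL/kg PO.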

[17] = Clearance in dog at 0.5 mg/kg, iv or 1 mg/kg, po; type: ADME, organism-based, Canis lupus familiaris; conditions: in vivo; how it was run: as §4
[18] = Volume of distribution at steady state in rat at 0.5 mg/kg, iv or 1 mg/kg, po; type: ADME, organism-based; conditions: in vivo, read-out: Vdss; how it was run: as §4
[19] = Volume of distribution at steady state in dog at 0.5 mg/kg, iv or 1 mg/kg, po; type: ADME, organism-based, Canis lupus familiaris; conditions: in vivo, read-out: Vdss; how it was run: as §4
[20] = Half life in rat at 0.5 mg/kg, iv or 1 mg/kg, po; type: ADME, organism-based; conditions: in vivo; how it was run: as §4
[21] = Half life in dog at 0.5 mg/kg, iv or 1 mg/kg, po; type: ADME, organism-based, Canis lupus familiaris; conditions: in vivo; how it was run: as §4
[22] = Oral bioavailability in rat at 1 mg/kg; type: ADME, organism-based; conditions: in vivo; how it was run: as §4
[23] = Oral bioavailability in dog at 1 mg/kg; type: ADME, organism-based, Canis lupus familiaris; conditions: in vivo; how it was run: as §4
[24] = AUC in rat at 1 mg/kg, po; type: ADME, organism-based; conditions: in vivo; how it was run: as §4
[25] = AUC in dog at 1 mg/kg, po; type: ADME, organism-based, Canis lupus familiaris; conditions: in vivo; how it was run: as §4
Cytochrome P450 2C9 = Cytochrome P450 2C9 (Homo sapiens, UniProt P11712); test: Inhibition of CYP2C9 in human liver microsomes; type: ADME
How it was run: (§5)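 High-throughput human liver microsome assay across a panel of five CYP isoforms, giving IC50.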

Cytochrome P450 3A4 = Cytochrome P450 3A4 (Homo sapiens, UniProt P08684); test: Inhibition of CYP3A4 in human liver microsomes; type: ADME; how it was run: as §5
[26] = molecular target: Voltage-gated inwardly rectifying potassium channel KCNH2 (Homo sapiens, UniProt Q12809); test: Inhibition of human ERG by plate based planar patch clamp assay
Cytochrome P450 1A2 = molecular target: T2, Cytochrome P450 1A2 (Homo sapiens, UniProt P05177); test: Inhibition of CYP1A2 in human liver microsomes; type: ADME; how it was run: as §5
T2 sequence (P05177 whole entry): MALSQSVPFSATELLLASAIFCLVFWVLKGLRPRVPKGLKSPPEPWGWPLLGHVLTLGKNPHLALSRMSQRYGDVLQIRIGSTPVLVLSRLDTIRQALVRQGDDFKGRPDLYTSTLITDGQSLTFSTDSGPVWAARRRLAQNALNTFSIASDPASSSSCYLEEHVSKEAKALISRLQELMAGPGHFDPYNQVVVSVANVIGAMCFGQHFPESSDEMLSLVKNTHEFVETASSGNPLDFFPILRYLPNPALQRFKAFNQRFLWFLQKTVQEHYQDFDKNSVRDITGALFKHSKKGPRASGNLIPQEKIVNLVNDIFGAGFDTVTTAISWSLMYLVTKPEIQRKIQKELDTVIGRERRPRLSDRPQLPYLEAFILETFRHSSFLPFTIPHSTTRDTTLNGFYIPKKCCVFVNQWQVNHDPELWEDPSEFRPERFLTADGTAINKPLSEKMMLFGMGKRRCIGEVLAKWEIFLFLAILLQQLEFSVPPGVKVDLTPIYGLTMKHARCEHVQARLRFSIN

Cytochrome P450 2C19 = Cytochrome P450 2C19 (Homo sapiens, UniProt P33261); test: Inhibition of CYP2C19 in human liver microsomes; type: ADME; how it was run: as §5
Cytochrome P450 2D6 = Cytochrome P450 2D6 (Homo sapiens, UniProt P10635); test: Inhibition of CYP2D6 in human liver microsomes; type: ADME; how it was run: as §5
[27] = Intrinsic clearance in dog hepatocytes assessed per million cells; type: ADME, cell-based, Canis lupus familiaris, Hepatocyte; conditions: read-out: CLH; how it was run: as §2

Sequence of Cytochrome P450 2C9 (P11712 whole entry, canonical isoform): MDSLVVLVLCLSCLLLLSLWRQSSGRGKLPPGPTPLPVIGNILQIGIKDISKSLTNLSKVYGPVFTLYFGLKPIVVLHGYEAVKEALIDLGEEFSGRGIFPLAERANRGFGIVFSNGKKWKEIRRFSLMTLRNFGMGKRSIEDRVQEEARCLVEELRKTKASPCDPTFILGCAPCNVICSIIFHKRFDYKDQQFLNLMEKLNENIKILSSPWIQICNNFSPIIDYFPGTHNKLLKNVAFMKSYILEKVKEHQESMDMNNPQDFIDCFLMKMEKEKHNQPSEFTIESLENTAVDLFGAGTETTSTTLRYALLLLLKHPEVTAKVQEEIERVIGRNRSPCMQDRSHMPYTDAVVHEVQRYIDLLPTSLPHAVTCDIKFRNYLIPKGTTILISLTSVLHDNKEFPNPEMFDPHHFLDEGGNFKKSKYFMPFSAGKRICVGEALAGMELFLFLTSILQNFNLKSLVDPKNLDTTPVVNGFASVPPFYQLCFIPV
Sequence of Cytochrome P450 2D6 (P10635 whole entry): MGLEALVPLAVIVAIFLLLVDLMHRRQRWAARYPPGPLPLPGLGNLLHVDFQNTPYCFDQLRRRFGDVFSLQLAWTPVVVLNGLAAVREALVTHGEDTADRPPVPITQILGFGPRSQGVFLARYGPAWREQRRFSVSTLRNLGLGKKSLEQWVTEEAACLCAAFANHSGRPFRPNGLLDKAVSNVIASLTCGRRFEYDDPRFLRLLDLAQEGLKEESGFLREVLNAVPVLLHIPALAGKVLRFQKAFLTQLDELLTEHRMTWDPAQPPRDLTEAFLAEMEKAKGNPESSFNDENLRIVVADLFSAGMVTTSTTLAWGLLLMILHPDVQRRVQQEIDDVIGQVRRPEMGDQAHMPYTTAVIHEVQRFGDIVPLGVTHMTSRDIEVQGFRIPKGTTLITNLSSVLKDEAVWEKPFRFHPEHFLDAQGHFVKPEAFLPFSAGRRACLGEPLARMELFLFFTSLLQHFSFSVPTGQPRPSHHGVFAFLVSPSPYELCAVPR
Sequence of Cytochrome P450 3A4 (P08684 whole entry): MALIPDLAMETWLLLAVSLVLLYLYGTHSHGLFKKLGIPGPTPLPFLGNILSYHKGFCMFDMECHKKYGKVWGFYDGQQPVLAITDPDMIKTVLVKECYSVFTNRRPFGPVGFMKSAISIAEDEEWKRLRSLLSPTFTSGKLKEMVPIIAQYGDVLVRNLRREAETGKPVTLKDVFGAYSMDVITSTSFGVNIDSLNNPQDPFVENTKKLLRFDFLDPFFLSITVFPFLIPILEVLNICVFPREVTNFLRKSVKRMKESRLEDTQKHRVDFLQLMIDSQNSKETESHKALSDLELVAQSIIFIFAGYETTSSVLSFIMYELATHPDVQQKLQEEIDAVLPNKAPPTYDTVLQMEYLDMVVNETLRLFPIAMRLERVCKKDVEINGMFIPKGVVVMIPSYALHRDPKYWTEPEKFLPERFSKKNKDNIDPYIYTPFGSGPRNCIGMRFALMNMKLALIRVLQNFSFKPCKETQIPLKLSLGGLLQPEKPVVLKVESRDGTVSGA
Sequence of Cytochrome P450 2C19 (P33261 whole entry): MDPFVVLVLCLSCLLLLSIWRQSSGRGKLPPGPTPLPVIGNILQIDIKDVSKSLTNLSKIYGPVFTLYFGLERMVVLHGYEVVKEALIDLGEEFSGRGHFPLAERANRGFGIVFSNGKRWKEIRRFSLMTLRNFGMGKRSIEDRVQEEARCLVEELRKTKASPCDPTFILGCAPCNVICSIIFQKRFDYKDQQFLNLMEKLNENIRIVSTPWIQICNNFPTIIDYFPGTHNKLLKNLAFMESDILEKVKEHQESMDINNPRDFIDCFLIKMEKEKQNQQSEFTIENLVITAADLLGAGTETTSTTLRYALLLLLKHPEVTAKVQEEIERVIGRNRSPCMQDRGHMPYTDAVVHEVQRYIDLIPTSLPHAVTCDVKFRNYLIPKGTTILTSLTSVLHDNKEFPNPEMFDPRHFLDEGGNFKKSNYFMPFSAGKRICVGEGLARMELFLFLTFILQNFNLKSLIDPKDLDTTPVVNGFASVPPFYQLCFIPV
Sequence of Voltage-gated inwardly rectifying potassium channel KCNH2 (Q12809 whole entry): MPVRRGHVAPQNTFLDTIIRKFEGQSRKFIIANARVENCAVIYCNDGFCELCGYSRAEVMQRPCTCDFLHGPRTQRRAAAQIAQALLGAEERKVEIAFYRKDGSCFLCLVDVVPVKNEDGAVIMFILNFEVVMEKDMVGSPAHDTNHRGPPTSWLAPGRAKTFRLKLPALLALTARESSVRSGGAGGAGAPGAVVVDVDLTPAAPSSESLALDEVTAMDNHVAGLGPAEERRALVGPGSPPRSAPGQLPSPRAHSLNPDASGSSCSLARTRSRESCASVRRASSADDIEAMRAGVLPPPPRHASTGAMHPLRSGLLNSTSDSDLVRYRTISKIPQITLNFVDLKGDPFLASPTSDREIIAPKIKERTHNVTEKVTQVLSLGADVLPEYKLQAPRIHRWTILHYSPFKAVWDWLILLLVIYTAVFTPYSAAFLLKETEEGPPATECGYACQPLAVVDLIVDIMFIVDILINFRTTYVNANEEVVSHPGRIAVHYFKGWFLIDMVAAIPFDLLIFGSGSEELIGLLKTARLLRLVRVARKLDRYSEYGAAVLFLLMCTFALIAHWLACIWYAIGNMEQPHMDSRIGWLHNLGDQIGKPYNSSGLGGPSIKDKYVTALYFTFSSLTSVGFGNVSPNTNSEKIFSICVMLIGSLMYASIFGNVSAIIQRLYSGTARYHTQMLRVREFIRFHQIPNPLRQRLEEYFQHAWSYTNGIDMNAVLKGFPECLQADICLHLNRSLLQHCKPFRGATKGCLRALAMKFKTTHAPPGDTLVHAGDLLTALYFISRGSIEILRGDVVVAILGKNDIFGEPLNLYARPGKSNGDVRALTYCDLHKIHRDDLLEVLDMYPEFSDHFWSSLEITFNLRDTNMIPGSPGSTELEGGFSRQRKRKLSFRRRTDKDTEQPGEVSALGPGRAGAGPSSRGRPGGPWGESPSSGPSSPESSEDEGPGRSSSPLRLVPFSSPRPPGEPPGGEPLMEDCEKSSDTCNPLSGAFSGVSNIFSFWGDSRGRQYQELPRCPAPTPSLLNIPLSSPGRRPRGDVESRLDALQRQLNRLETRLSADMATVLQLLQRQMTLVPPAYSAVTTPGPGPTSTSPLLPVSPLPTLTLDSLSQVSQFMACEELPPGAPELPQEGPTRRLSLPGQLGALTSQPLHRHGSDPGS

fraction unbound [3]: 0.037
SMILES: CC(C)CN1CCc2cc(O)ccc2[C@H]1c1ccc(/C=C/C(=O)O)cc1

pIC50 (Estrogen receptor [1]): 9.40
pIC50 (Estrogen receptor [2]): 9.40
logD [8]: 2.3
fraction unbound [3]: 0.013
fraction unbound [4]: 0.011
hepatocyte CLint [5]: 18 µL/min/1e6 cells
hepatocyte CLint [6]: 8 µL/min/1e6 cells
Papp at 10 µM [9]: 5.8 ×10⁻⁶ cm/s
efflux ratio at 10 µM [10]: 2.6
Papp at 10 µM [11]: 10 ×10⁻⁶ cm/s
efflux ratio at 10 µM [12]: 1.3
solubility at 24 h [13]: 760 µM (≈ 340 µg/mL)
fraction unbound [14]: 0.021
fraction unbound [15]: 0.0062
clearance [16]: 26 mL/min/kg
clearance [17]: 5.4 mL/min/kg
Vd [18]: 1.6 L/kg
Vd [19]: 0.63 L/kg
half-life [20]: 3.7 h
half-life [21]: 4.8 h
bioavailability [22]: 16%
bioavailability [23]: 36%
AUC [24]: 0.57 µM·h
AUC [25]: 3 µM·h
Ratio [7]: < 0.04
pIC50 (Cytochrome P450 2C9): 5.18
pIC50 (Cytochrome P450 3A4): < 4.52
pIC50 (Cytochrome P450 1A2): < 4.52
pIC50 (Cytochrome P450 2C19): < 4.52
pIC50 (Cytochrome P450 2D6): < 4.52
hepatocyte CLint [27]: 7.1 µL/min/1e6 cells
SMILES: C[C@@H]1Cc2c(ccc3[nH]ncc23)[C@@H](c2c(F)cc(/C=C/C(=O)O)cc2F)N1CC(C)(F)F
pIC50 [26]: < 4.00

pIC50 (Estrogen receptor [1]): 8.90
pIC50 (Estrogen receptor [2]): 8.20
logD [8]: 2.6
fraction unbound [4]: 0.0082
hepatocyte CLint [5]: 17 µL/min/1e6 cells
hepatocyte CLint [6]: 7 µL/min/1e6 cells
SMILES: COc1c([C@@H]2c3ccc4[nH]ncc4c3C[C@@H](C)N2CC(C)(F)F)ccc(/C=C/C(=O)O)c1F

Continued, compound first:

SMILES: CC(C)CN1[C@H](c2ccc(/C=C/C(=O)O)cc2)c2ccc3[nH]ncc3c2C[C@H]1C
pIC50 (Estrogen receptor [1]): 8.00
pIC50 (Estrogen receptor [2]): 9.20
fraction unbound [3]: 0.034
fraction unbound [4]: 0.022
hepatocyte CLint [5]: 7 µL/min/1e6 cells
hepatocyte CLint [6]: 30 µL/min/1e6 cells
Ratio [7]: < 0.04

SMILES: CC(C)CN1CCc2cccc3[nH]cc(c23)C1c1ccc(/C=C/C(=O)O)cc1 (configuration not stated)
pIC50 (Estrogen receptor [1]): 4.40
pIC50 (Estrogen receptor [2]): < 5.00
logD [8]: 1
fraction unbound [4]: 0.11
hepatocyte CLint [5]: 10 µL/min/1e6 cells

SMILES: CC(C)CN1[C@H](c2c(F)cc(/C=C/C(=O)O)cc2F)c2ccc3[nH]ncc3c2C[C@H]1C
pIC50 (Estrogen receptor [1]): 8.90
pIC50 (Estrogen receptor [2]): 9.10
logD [8]: 3
fraction unbound [3]: 0.0052
fraction unbound [4]: 0.0048
hepatocyte CLint [5]: 19 µL/min/1e6 cells
hepatocyte CLint [6]: 22 µL/min/1e6 cells
Ratio [7]: < 0.04

SMILES: C[C@@H]1Cc2c(ccc3[nH]ncc23)[C@@](C)(c2c(F)cc(/C=C/C(=O)O)cc2F)N1CC(C)(F)F
pIC50 (Estrogen receptor [1]): 9.50
pIC50 (Estrogen receptor [2]): 9.10
logD [8]: 3
fraction unbound [3]: 0.0076
fraction unbound [4]: 0.0027
hepatocyte CLint [5]: 20 µL/min/1e6 cells
hepatocyte CLint [6]: 6 µL/min/1e6 cells

SMILES: COc1cc(/C=C/C(=O)O)c(F)cc1[C@@H]1c2ccc3[nH]ncc3c2C[C@@H](C)N1CC(C)(F)F
pIC50 (Estrogen receptor [1]): 9.30
pIC50 (Estrogen receptor [2]): 9.50
logD [8]: 2.6
fraction unbound [4]: 0.012
hepatocyte CLint [5]: 22 µL/min/1e6 cells
hepatocyte CLint [6]: 5 µL/min/1e6 cells
